# Source: ChEMBL document CHEMBL1671761, “Preclinical characterization of BI 201335, a C-terminal carboxylic acid inhibitor of the hepatitis C virus NS3-NS4A protease” (Antimicrob Agents Chemother, 2010)
# How the values were obtained:
# [1] = AUC in dog at 5 mg/kg, po; type: ADME, organism-based, Canis lupus familiaris; design: dose 5 mg/kg, route oral; settings: plasma
# In short: (§1)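 Single oral dose of 5 mg/kg in 0.5% Methocel with 0.3% Tween 80 (10 ml/kg) to fasted male animals: Sprague-Dawley rats (275-300 g, overnight fast with 10% dextrose water), rhesus monkeys, beagle dogs. Rat blood from cannulated carotid at 0-8 h, pooled from 3 rats per time point; monkey/dog n=3. Plasma solid-phase extracted, LC-MS/MS at m/z 869.3; noncompartmental analysis.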
# [2] = target: Angiotensin-converting enzyme (Homo sapiens) (UniProt P12821); test: Inhibition of human ACE at 10 uM
# [3] = Mean retention time in monkey at 5 mg/kg, po; type: ADME, organism-based, Macaca mulatta; design: dose 5 mg/kg, route oral; settings: rhesus monkey, in vivo
# In short: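 Fasted male rhesus monkeys (3.0-4.8 kg) given a single oral dose in 0.5% Methocel/0.3% Tween 80. Plasma taken by solid-phase extraction and measured by LC-MS/MS at m/z 869.3 (LOQ 10 nM). Noncompartmental analysis. Mean ± SE for three males.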
# [4] = Tmax in rat at 5 mg/kg, po; type: ADME, organism-based; design: dose 5 mg/kg, route oral; settings: in vivo
# In short: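 Male Sprague-Dawley rats (275-300 g), fasted overnight with 10% dextrose water. Single oral dose in 0.5% Methocel/0.3% Tween 80 at 10 ml/kg. Carotid-cannula blood taken 0-8 h, with plasma from 3 rats pooled per time point. Solid-phase extraction, then LC-MS/MS at m/z 869.3 (LOQ 10 nM). Noncompartmental analysis.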
# [5] = target: Nitric oxide synthase 3 (Rattus norvegicus) (UniProt Q62600); test: Inhibition of rat cNOS at 10 uM
# Chain of Nitric oxide synthase 3 (Rattus norvegicus) (Q62600 whole entry): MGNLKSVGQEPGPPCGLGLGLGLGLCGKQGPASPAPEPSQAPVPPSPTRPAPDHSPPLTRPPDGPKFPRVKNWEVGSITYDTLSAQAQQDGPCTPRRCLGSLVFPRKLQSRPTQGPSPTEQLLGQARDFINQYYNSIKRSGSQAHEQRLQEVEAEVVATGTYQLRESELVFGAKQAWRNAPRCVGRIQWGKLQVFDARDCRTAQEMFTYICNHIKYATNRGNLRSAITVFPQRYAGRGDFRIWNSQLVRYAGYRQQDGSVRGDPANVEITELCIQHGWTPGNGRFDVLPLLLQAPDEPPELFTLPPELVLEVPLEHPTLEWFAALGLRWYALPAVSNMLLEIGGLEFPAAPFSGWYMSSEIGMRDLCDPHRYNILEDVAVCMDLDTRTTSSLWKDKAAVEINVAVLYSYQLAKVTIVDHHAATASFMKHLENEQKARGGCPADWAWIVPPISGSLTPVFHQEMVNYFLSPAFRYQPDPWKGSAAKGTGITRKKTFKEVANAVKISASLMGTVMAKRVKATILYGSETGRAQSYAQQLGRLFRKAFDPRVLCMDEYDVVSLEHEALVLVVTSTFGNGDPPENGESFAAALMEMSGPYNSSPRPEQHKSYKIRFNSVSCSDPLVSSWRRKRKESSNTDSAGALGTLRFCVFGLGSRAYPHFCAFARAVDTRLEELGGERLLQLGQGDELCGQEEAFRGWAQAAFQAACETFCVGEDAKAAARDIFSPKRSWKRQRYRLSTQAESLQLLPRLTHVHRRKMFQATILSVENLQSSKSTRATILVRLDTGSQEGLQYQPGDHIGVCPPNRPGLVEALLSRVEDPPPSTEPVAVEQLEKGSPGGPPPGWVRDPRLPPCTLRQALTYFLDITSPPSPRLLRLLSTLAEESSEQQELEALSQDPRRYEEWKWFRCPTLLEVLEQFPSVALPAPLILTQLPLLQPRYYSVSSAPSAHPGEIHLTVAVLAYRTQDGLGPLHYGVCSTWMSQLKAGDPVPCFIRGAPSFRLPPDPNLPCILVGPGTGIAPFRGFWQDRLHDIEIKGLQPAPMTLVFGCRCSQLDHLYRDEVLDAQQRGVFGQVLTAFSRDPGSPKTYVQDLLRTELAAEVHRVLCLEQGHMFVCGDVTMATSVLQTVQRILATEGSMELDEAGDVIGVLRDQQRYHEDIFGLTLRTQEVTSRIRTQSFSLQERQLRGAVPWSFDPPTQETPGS
# [6] = target: Nitric oxide synthase, inducible (Mus musculus) (UniProt P29477); test: Inhibition of mouse iNOS at 10 uM
# [7] = species: Rattus norvegicus; test: Inhibition of rat 5-HT1 receptor at 10 uM
# [8] = target: D(2) dopamine receptor (Homo sapiens) (UniProt P14416); test: Inhibition of human dopamine receptor 2L at 10 uM
# [9] = species: Homo sapiens; test: Inhibition of human endothelin-converting enzyme at 10 uM by cerep assay
# [10] = target: Plasminogen (Homo sapiens) (UniProt P00747); test: Inhibition of human plasmin at 10 uM
# Chain of Plasminogen (Homo sapiens) (P00747 97-580 limits assumed): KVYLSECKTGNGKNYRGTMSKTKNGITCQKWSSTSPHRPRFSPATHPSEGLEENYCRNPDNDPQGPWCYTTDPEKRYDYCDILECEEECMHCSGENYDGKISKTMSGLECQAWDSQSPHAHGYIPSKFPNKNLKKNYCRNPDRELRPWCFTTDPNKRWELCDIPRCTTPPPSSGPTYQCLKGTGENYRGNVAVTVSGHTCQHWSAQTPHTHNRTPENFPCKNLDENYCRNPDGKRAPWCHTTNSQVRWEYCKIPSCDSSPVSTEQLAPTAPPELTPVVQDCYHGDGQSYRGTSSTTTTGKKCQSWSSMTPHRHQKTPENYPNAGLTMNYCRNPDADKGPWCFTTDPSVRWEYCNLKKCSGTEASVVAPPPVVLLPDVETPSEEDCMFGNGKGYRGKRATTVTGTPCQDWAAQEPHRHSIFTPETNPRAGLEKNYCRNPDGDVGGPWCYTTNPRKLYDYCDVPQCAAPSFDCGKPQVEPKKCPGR
# Chain of Plasminogen (Homo sapiens) (P00747 581-810 limits assumed): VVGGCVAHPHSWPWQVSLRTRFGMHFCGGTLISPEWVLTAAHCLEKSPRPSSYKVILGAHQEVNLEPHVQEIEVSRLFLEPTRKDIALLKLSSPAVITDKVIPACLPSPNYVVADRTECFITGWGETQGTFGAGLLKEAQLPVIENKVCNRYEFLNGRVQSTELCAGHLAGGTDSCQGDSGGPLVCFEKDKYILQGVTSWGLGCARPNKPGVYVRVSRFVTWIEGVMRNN
# [11] = target: Tissue-type plasminogen activator (Homo sapiens) (UniProt P00750); test: Inhibition of human tPA at 10 uM
# Chain of Tissue-type plasminogen activator (Homo sapiens) (P00750 36-562 limits assumed): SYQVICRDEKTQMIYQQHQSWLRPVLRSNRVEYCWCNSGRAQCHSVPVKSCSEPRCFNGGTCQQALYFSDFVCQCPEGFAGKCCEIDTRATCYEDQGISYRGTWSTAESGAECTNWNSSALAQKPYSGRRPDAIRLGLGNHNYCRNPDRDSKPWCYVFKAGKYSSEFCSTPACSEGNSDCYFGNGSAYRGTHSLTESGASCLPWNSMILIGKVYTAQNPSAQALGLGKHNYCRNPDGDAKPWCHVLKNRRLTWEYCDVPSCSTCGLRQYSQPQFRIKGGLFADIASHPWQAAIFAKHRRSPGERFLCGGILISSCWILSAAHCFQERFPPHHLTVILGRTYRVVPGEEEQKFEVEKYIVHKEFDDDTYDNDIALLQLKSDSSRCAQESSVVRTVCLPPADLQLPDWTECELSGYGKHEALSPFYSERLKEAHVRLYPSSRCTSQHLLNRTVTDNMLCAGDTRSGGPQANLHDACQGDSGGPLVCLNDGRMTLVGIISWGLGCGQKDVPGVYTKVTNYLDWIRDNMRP
# [12] = target: Cathepsin B (Homo sapiens, UniProt P07858); test: Inhibition of human cathepsin B at 10 uM
# [13] = target: Matrilysin (Homo sapiens) (UniProt P09237); test: Inhibition of human MMP-7 at 10 uM
# [14] = target: Plasma kallikrein (Homo sapiens) (UniProt P03952); test: Inhibition of human kallikrein at 10 uM
# [15] = target: Caspase-6 (Homo sapiens) (UniProt P55212); test: Inhibition of human caspase-6 at 10 uM
# [16] = AUC in rat at 5 mg/kg, po; type: ADME, organism-based; design: dose 5 mg/kg, route oral; settings: plasma; in short: as §1
# [17] = species: Rattus norvegicus; test: Inhibition of rat opiate receptor at 10 uM
# [18] = target: Prothrombin (Homo sapiens) (UniProt P00734); test: Inhibition of human thrombin at 10 uM
# [19] = species: Rattus norvegicus; test: Inhibition of rat 5-HT3 receptor at 10 uM
# [20] = target: Histamine H1 receptor (Homo sapiens) (UniProt P35367); test: Inhibition of human H1 receptor at 10 uM
# [21] = target: Caspase-1 (Homo sapiens) (UniProt P29466); test: Inhibition of human caspase-1 at 10 uM
# Chain of Caspase-1 (Homo sapiens) (P29466 120-297 limits assumed): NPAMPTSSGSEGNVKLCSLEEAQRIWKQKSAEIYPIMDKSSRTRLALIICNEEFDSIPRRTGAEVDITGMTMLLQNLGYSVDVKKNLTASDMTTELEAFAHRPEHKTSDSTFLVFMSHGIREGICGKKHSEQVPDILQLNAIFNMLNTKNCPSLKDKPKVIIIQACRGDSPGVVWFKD
# Chain of Caspase-1 (Homo sapiens) (P29466 317-404 limits assumed): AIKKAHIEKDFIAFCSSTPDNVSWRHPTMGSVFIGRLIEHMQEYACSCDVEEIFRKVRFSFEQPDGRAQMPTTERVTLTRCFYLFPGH
# [22] = target: Chymase (Homo sapiens) (UniProt P23946); test: Inhibition of human chymase at 10 uM
# Chain of Chymase (Homo sapiens) (P23946 whole entry): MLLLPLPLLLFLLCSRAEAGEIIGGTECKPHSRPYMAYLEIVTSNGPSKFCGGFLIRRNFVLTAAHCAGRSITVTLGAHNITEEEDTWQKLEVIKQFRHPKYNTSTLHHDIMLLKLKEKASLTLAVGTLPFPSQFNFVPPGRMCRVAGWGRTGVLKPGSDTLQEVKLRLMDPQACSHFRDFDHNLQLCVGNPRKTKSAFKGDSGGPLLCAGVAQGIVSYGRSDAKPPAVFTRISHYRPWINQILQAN
# [23] = AUC (0 to infinity) in dog at 5 mg/kg, po; type: ADME, organism-based, Canis lupus familiaris; design: time infinity, dose 5 mg/kg, route oral; settings: plasma; in short: as §1
# [24] = target: Caspase-7 (Homo sapiens) (UniProt P55210); test: Inhibition of human caspase-7 at 10 uM
# Chain of Caspase-7 (Homo sapiens) (P55210 24-198 limits assumed): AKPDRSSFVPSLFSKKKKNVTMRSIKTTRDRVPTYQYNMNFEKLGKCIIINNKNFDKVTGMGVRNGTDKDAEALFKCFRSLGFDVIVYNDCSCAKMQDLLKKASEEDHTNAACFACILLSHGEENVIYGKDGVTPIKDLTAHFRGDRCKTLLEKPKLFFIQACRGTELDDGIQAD
# Chain of Caspase-7 (Homo sapiens) (P55210 207-303 limits assumed): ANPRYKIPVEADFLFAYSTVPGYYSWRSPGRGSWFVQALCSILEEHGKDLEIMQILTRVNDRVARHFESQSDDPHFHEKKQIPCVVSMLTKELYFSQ
# [25] = target: Caspase-10 (Homo sapiens) (UniProt Q92851); test: Inhibition of human recombinant caspase-10 expressed in Escherichia coli at 10 uM by fluorimetry
# [26] = target: D(1A) dopamine receptor (Homo sapiens) (UniProt P21728); test: Inhibition of human dopamine receptor 1 at 10 uM
# [27] = species: Rattus norvegicus; test: Inhibition of rat potassium channel-A at 10 uM
# [28] = target: Adenosine receptor A1 (Homo sapiens) (UniProt P30542); test: Inhibition of human adenosine A1 receptor at 10 uM
# [29] = target: Caspase-3 (Homo sapiens) (UniProt P42574); test: Inhibition of human caspase-3 at 10 uM
# [30] = target: Protein kinase C (PKC) (Rattus norvegicus) (UniProt P05696+P68403+P09216+P63319+P09215+Q64617+Q9WTQ0+P09217); test: Inhibition of rat PKC at 10 uM
# [31] = target: Histamine H3 receptor (Homo sapiens) (UniProt Q9Y5N1); test: Inhibition of human H3 receptor at 10 uM
# Chain of Histamine H3 receptor (Homo sapiens) (Q9Y5N1 whole entry, looked up): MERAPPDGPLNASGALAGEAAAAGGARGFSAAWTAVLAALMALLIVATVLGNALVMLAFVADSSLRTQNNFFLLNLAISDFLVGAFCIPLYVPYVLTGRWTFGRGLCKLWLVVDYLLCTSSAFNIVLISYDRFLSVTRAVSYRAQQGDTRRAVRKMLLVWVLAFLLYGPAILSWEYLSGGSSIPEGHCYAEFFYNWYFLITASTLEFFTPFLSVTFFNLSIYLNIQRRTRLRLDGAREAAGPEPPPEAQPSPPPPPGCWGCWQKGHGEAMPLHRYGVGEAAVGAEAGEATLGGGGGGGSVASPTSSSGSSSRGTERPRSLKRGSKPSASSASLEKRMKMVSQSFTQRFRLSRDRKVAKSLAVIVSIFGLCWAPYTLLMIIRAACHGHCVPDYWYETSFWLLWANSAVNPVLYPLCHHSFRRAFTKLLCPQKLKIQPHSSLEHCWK
# [32] = species: Homo sapiens; test: Inhibition of human nicotinic acetylcholine receptor at 10 uM
# [33] = target: D(1B) dopamine receptor (Homo sapiens) (UniProt P21918); test: Inhibition of human dopamine receptor 5 at 10 uM
# [34] = target: 72 kDa type IV collagenase (Homo sapiens) (UniProt P08253); test: Inhibition of human MMP-2 at 10 uM
# [35] = target: Caspase-9 (Homo sapiens) (UniProt P55211); test: Inhibition of human caspase-9 at 10 uM
# Chain of Caspase-9 (Homo sapiens) (P55211 1-315 limits assumed): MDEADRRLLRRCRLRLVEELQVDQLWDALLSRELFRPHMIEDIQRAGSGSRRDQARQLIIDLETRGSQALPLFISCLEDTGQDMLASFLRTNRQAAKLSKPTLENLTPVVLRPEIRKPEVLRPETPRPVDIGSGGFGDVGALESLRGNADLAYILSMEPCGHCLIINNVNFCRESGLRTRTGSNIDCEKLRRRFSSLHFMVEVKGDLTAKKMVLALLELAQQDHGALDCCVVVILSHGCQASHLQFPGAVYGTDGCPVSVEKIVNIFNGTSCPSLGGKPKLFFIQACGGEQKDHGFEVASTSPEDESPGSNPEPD
# Chain of Caspase-9 (Homo sapiens) (P55211 331-416 limits assumed): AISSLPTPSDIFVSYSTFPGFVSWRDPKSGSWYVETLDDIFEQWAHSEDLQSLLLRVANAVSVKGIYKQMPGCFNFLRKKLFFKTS
# [36] = target: Neprilysin (Homo sapiens) (UniProt P08473); test: Inhibition of human neutral endopeptidase at 10 uM
# [37] = species: Rattus norvegicus; test: Inhibition of rat sodium channel site 2 at 10 uM
# [38] = system: Hepatitis C virus; test: Inhibition of HCV 1b NS3/4A protease; design: species or system Hepatitis C virus subtype 1b; settings: read-out: Ki(app)
# In short: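 Full-length NS3 coexpressed with the 54-residue NS4A, 0.5 nM (2.5 nM for genotype 1a). Substrate was 5 μM anthranilyl-DDIVPAbu[C(O)-O]AMY(3-NO2)TW-OH in 50 mM Tris pH 8.0, 0.25 M citrate, 0.01% dodecylmaltoside, 1 mM TCEP, 5% DMSO. Run at 23°C for 60-70 min, stopped with MES pH 5.8, read by product fluorescence. IC50 converted to apparent Ki via IC50=Ki(1+[S]/Km). Mean ± SD, ≥3 experiments.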
# [39] = target: Disintegrin and metalloproteinase domain-containing protein 17 (Homo sapiens) (UniProt P78536); test: Inhibition of human TACE at 10 uM
# Chain of Disintegrin and metalloproteinase domain-containing protein 17 (Homo sapiens) (P78536 whole entry, the tested form may be a part): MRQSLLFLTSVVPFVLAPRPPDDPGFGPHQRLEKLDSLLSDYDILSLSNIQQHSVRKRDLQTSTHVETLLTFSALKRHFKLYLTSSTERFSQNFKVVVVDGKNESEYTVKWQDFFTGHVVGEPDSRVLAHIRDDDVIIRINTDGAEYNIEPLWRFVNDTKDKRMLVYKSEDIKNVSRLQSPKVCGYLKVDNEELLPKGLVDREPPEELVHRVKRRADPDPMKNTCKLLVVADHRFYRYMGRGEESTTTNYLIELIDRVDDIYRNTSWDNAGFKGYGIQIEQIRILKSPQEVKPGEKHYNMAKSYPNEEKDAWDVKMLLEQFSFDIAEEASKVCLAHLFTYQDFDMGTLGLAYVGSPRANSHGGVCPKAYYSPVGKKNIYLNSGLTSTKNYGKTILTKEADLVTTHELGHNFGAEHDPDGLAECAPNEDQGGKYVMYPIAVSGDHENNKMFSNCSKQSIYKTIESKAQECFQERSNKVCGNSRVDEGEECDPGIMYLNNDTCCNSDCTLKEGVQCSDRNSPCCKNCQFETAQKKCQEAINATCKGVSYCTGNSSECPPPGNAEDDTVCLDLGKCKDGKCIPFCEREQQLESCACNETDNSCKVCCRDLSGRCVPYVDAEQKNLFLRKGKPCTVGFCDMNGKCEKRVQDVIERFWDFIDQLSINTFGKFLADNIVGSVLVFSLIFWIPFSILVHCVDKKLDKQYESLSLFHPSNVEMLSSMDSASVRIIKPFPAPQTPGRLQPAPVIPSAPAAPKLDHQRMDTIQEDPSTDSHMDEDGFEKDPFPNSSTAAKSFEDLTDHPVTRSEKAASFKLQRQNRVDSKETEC
# [40] = target: Neutrophil elastase (Homo sapiens) (UniProt P08246); test: Inhibition of human serum elastase, neutrophil at 10 uM by fluorimetry
# [41] = target: Sodium-dependent noradrenaline transporter (Homo sapiens) (UniProt P23975); test: Inhibition of human norepinephrine transporter at 10 uM
# [42] = target: Histamine H2 receptor (Homo sapiens) (UniProt P25021); test: Inhibition of human H2 receptor at 10 uM
smiles,measurement,setting,value
C=C[C@@H]1C[C@]1(NC(=O)[C@@H]1C[C@@H](Oc2cc(-c3csc(NC(=O)C(C)C)n3)nc3c(Br)c(OC)ccc23)CN1C(=O)[C@@H](NC(=O)OC1CCCC1)C(C)(C)C)C(=O)O,AUC,[1],13 µM·h
same,inhibition,[2],5%
same,MRT,[3],2.6 h
same,Tmax,[4],1.5 h
same,inhibition,[5],7%
same,inhibition,[6],0%
same,inhibition,[7],10%
same,inhibition,[8],1%
same,inhibition,[9],11%
same,inhibition,[10],18%
same,inhibition,[11],2%
same,inhibition,[12],22%
same,inhibition,[13],6%
same,inhibition,[14],0%
same,inhibition,[15],28%
same,AUC,[16],1.55 µM·h
same,inhibition,[17],26%
same,inhibition,[18],9%
same,inhibition,[19],7%
same,inhibition,[20],3%
same,inhibition,[21],13%
same,inhibition,[22],11%
same,AUC(0-inf),[23],14 µM·h
same,inhibition,[24],28%
same,inhibition,[25],12%
same,inhibition,[26],14%
same,inhibition,[27],10%
same,inhibition,[28],2%
same,inhibition,[29],5%
same,inhibition,[30],15%
same,inhibition,[31],5%
same,inhibition,[32],22%
same,inhibition,[33],11%
same,inhibition,[34],10%
same,inhibition,[35],23%
same,inhibition,[36],3%
same,inhibition,[37],12%
same,Ki,[38],2.8 nM
same,inhibition,[39],77%
same,inhibition,[40],22%
same,inhibition,[41],20%
same,inhibition,[42],21%
